What was measured:
Assay type in all cases: functional
SR = assay: Antiproliferative activity against human SR cells after 48 hrs by SRB assay
Outline: (§1)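 NCI 60-cell-line human tumour panel, secondary five-dose screen. Compounds tested at 100, 10, 1.0, 0.1 and 0.01 µM with 48 h continuous exposure. Cell growth was estimated by sulforhodamine B protein staining. GI50 is the concentration giving a 50% reduction in net protein increase relative to untreated control cells over the incubation. TGI and LC50 were also derived.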

U-251 = assay: Antiproliferative activity against human U251 cells after 48 hrs by SRB assay; settings: U-251, 48 h
Outline: (§2)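 NCI 60-cell human tumour line panel. Continuous 48 h drug exposure at five concentrations (100, 10, 1.0, 0.1, 0.01 µM). Cell growth estimated by sulforhodamine B protein staining. GI50 = concentration giving 50% reduction in net protein increase versus control cells over the incubation. LC50 = molar concentration killing 50% of cells.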

NCI-H522 = assay: Antiproliferative activity against human NCI-H522 cells after 48 hrs by SRB assay; settings: NCI-H522, 48 h; outline: as §1
OVCAR-5 = assay: Antiproliferative activity against human OVCAR5 cells after 48 hrs by SRB assay; settings: OVCAR-5, 48 h; outline: as §1
NCI-H226 = assay: Antiproliferative activity against human NCI-H226 cells after 48 hrs by SRB assay; settings: NCI-H226, 48 h, read-out: LC50 (the source's name); outline: as §1
SF-295 = assay: Antiproliferative activity against human SF295 cells after 48 hrs by SRB assay; settings: SF-295, 48 h; outline: as §1
CAKI-1 = assay: Antiproliferative activity against human Caki1 cells after 48 hrs by SRB assay; settings: CAKI-1, 48 h; outline: as §2
UACC-257 = assay: Antiproliferative activity against human UACC257 cells after 48 hrs by SRB assay; settings: UACC-257, 48 h; outline: as §1
T47D = assay: Antiproliferative activity against human T47D cells after 48 hrs by SRB assay; outline: as §2
NCI-H460 = assay: Antiproliferative activity against human NCI-H460 cells after 48 hrs by SRB assay; settings: NCI-H460, 48 h; outline: as §1
MCF7 = assay: Antiproliferative activity against human MCF7 cells after 48 hrs by SRB assay; settings: MCF7, 48 h, read-out: LC50 (the source's name); outline: as §1
COLO 205 = assay: Antiproliferative activity against human COLO205 cells after 48 hrs by SRB assay; settings: COLO 205, 48 h; outline: as §2
A498 = assay: Antiproliferative activity against human A498 cells after 48 hrs by SRB assay; settings: A498, 48 h, read-out: LC50 (the source's name); outline: as §1
LOX IMVI = assay: Antiproliferative activity against human LOXIMVI cells after 48 hrs by SRB assay; outline: as §1
HT-29 = assay: Antiproliferative activity against human HT-29 cells after 48 hrs by SRB assay; settings: HT-29, 48 h, read-out: LC50 (the source's name); outline: as §1
BT-549 = assay: Antiproliferative activity against human BT549 cells after 48 hrs by SRB assay; settings: BT-549, 48 h, read-out: LC50 (the source's name); outline: as §1
HCC 2998 = assay: Antiproliferative activity against human HCC2998 cells after 48 hrs by SRB assay; settings: HCC 2998, 48 h; outline: as §1
MDA-MB-231 = assay: Antiproliferative activity against human MDA-MB-231 cells after 48 hrs by SRB assay; settings: MDA-MB-231, 48 h; outline: as §2
EKVX = assay: Antiproliferative activity against human EKVX cells after 48 hrs by SRB assay; settings: read-out: LC50 (the source's name); outline: as §1
IGROV-1 = assay: Antiproliferative activity against human IGROV1 cells after 48 hrs by SRB assay; settings: IGROV-1, 48 h, read-out: LC50 (the source's name); outline: as §1
UO-31 = assay: Antiproliferative activity against human UO31 cells after 48 hrs by SRB assay; settings: UO-31, 48 h, read-out: LC50 (the source's name); outline: as §1
UACC-62 = assay: Antiproliferative activity against human UACC62 cells after 48 hrs by SRB assay; settings: UACC-62, 48 h; outline: as §1
A549 = assay: Antiproliferative activity against human A549 cells after 48 hrs by SRB assay; settings: A549, 48 h, read-out: LC50 (the source's name); outline: as §1
SNB-75 = assay: Antiproliferative activity against human SNB75 cells after 48 hrs by SRB assay; settings: SNB-75, 48 h; outline: as §1
[1] = Antiproliferative activity against human […] cells after 48 hrs by SRB assay; outline: as §1
HOP-92 = assay: Antiproliferative activity against human HOP92 cells after 48 hrs by SRB assay; settings: HOP-92, 48 h; outline: as §1
MDA-MB-435 = assay: Antiproliferative activity against human MDA-MB-435 cells after 48 hrs by SRB assay; settings: MDA-MB-435, 48 h, read-out: LC50 (the source's name); outline: as §1
HCT-15 = assay: Antiproliferative activity against human HCT15 cells after 48 hrs by SRB assay; settings: HCT-15, 48 h; outline: as §1
M14 = assay: Antiproliferative activity against human M14 cells after 48 hrs by SRB assay; settings: M14, 48 h, read-out: LC50 (the source's name); outline: as §1
HCT-116 = assay: Antiproliferative activity against human HCT116 cells after 48 hrs by SRB assay; settings: HCT-116, 48 h; outline: as §2
SNB-19 = assay: Antiproliferative activity against human SNB19 cells after 48 hrs by SRB assay; settings: SNB-19, 48 h, read-out: LC50 (the source's name); outline: as §1
SF-539 = assay: Antiproliferative activity against human SF539 cells after 48 hrs by SRB assay; settings: SF-539, 48 h; outline: as §2
NCI-H322M = assay: Antiproliferative activity against human NCI-H322M cells after 48 hrs by SRB assay; settings: read-out: LC50 (the source's name); outline: as §1
Malme-3M = assay: Antiproliferative activity against human MALME-3M cells after 48 hrs by SRB assay; settings: read-out: LC50 (the source's name); outline: as §1
NCI/ADR-RES = assay: Antiproliferative activity against human NCI/ADR-RES cells after 48 hrs by SRB assay; outline: as §2
SK-MEL-28 = assay: Antiproliferative activity against human SK-MEL-28 cells after 48 hrs by SRB assay; settings: SK-MEL-28, 48 h, read-out: LC50 (the source's name); outline: as §1
SK-OV-3 = assay: Antiproliferative activity against human SKOV3 cells after 48 hrs by SRB assay; settings: SK-OV-3, 48 h; outline: as §1
OVCAR-8 = assay: Antiproliferative activity against human OVCAR8 cells after 48 hrs by SRB assay; settings: OVCAR-8, 48 h, read-out: LC50 (the source's name); outline: as §1
[2] = read-out: LC50 (the source's name)

In the case of `COc1ccc(C2=NN(C(C)=O)C(c3cn(-c4ccccc4)nc3-c3ccc(Cl)cc3)C2)cc1` (stereo not drawn), the GI50 (SR) is reported as 1570 nM, the GI50 (U-251) is reported as 1710 nM and the GI50 (NCI-H522) is reported as 2200 nM. For the same compound, the LC50 (concentration killing 50% of tumour cells) (NCI-H522) was over 100000 nM, the GI50 (OVCAR-5) was 1810 nM and the CC50 (OVCAR-5; [2]) was over 100000 nM. It also gave a CC50 (NCI-H226) of over 100000 nM, a GI50 (SF-295) of 2480 nM and a CC50 (SF-295; [2]) of over 100000 nM. For the same compound, the GI50 (CAKI-1) was 1960 nM, the GI50 (UACC-257) was over 100000 nM and the LC50 (concentration killing 50% of cells) (UACC-257) was over 100000 nM. For the same compound, the GI50 (T47D) was 1900 nM, the GI50 (NCI-H460) was 1980 nM and the CC50 (MCF7) was over 100000 nM. The GI50 (COLO 205) was 2160 nM, the CC50 (A498) was over 100000 nM and the GI50 (LOX IMVI) was 1660 nM. It also gave a CC50 (HT-29) of over 100000 nM, a CC50 (BT-549) of over 100000 nM and a GI50 (HCC 2998) of 2210 nM. It also gave a CC50 (HCC 2998; [2]) of over 100000 nM, a GI50 (MDA-MB-231) of 1880 nM and a CC50 (EKVX) of over 100000 nM. It also gave a CC50 (IGROV-1) of over 100000 nM, a CC50 (UO-31) of over 100000 nM and a GI50 (UACC-62) of 2400 nM. It also gave a CC50 (UACC-62; [2]) of over 100000 nM, a CC50 (A549) of over 100000 nM and a GI50 (SNB-75) of 2760 nM. For the same compound, the LC50 (50% lethal concentration) (SNB-75) was over 100000 nM, the GI50 [1] was 1730 nM and the LC50 (50% lethal concentration) [1] was over 100000 nM. It also gave a GI50 (HOP-92) of 40 nM, a CC50 (MDA-MB-435) of over 100000 nM and a GI50 (HCT-15) of 3090 nM. It also gave a CC50 (HCT-15; [2]) of over 100000 nM, a CC50 (M14) of over 100000 nM and a GI50 (HCT-116) of 1940 nM. The CC50 (SNB-19) was over 100000 nM, the GI50 (SF-539) was 1870 nM and the CC50 (NCI-H322M) was over 100000 nM. The CC50 (Malme-3M) was over 100000 nM, the GI50 (NCI/ADR-RES) was 1800 nM and the CC50 (SK-MEL-28) was over 100000 nM. It also gave a GI50 (SK-OV-3) of 2140 nM, a CC50 (SK-OV-3; [2]) of over 100000 nM and a CC50 (OVCAR-8) of over 100000 nM.

Source: ChEMBL document CHEMBL1177688, “Synthesis of novel pyrazolic analogues of chalcones and their 3-aryl-4-(3-aryl-4,5-dihydro-1H-pyrazol-5-yl)-1-phenyl-1H-pyrazole derivatives as potential antitumor agents” (2010)
